ChEMBL document CHEMBL4350999, “Enhanced tumor retention of NTSR1-targeted agents by employing a hydrophilic cysteine cathepsin inhibitor” (Eur J Med Chem, 2019)

Legend:
[1] = Drug uptake in bone of SCID mouse xenografted with human HT-29 cells at 0.37 MBq/mouse, iv measured at 4 hrs using 177Lu labelled compound by gamma counter analysis; type: ADME, organism-based, Bone element; conditions: in vivo
In short: (§1)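 Female SCID mice (5 weeks) bore s.c. flank xenografts of HT-29 cells (5 × 10^6 in Matrigel), used at about 80 mm3 (two weeks) and randomized. Each mouse received 10 μCi (0.37 MBq) of HPLC-purified 177Lu-conjugate via tail vein. Tissues were excised, weighed and gamma-counted, expressed as %ID/g; mean ± SD, n = 5.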

[2] = Drug uptake in pancreas of SCID mouse xenografted with human HT-29 cells at 0.37 MBq/mouse, iv measured at 72 hrs using 177Lu labelled compound by gamma counter analysis; type: ADME, organism-based; conditions: in vivo; in short: as §1
[3] = Drug uptake in membrane of human HT-29 cells measured after 240 mins using 177Lu labelled compound by gamma counter method relative to control; type: ADME, cell-based; conditions: ht-29, 4 h
In short: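 HT-29 cells (~1 × 10^6 in 1 mL medium) were incubated with 177Lu-conjugate (100,000 cpm) at 37 °C and sampled at 15–240 min. After medium washes, surface-bound activity was stripped with pH 2.8 glycine-HCl/NaCl buffer, and the internalized fraction was taken from the 1% SDS lysate. Fractions were gamma-counted as % of total added activity; mean ± SD, n = 3.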

[4] = Drug uptake in blood of SCID mouse xenografted with human HT-29 cells at 0.37 MBq/mouse, iv measured at 24 hrs using 177Lu labelled compound by gamma counter analysis; type: ADME, organism-based; conditions: in vivo
In short: (§2)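 Female SCID mice bearing s.c. flank HT-29 xenografts (5 × 10^6 cells in Matrigel, ~80 mm3). Given 10 μCi (0.37 MBq) 177Lu conjugate i.v. by tail vein; groups sacrificed at 4, 24, 72 h. Tissues weighed and gamma-counted as %ID/g, excretion as %ID; n = 5, mean ± SD. Blocking arms: colchicine 1 mg/kg i.p. beforehand, or D-lysine 40 mg/kg co-injected.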

[5] = Drug uptake in kidney of SCID mouse xenografted with human HT-29 cells at 0.37 MBq/mouse, iv measured at 72 hrs using 177Lu labelled compound by gamma counter analysis; type: ADME, organism-based; conditions: in vivo; in short: as §1
[6] = Drug uptake in SCID mouse xenografted with human HT-29 cells assessed as tumour retention level at 0.37 MBq/mouse, iv measured at 4 hrs using 177Lu labelled compound by gamma counter analysis; type: ADME, organism-based; conditions: in vivo; in short: as §2
[7] = Drug uptake in heart of SCID mouse xenografted with human HT-29 cells at 0.37 MBq/mouse, iv measured at 24 hrs using 177Lu labelled compound by gamma counter analysis; type: ADME, organism-based; conditions: in vivo; in short: as §1
[8] = Drug uptake in stomach of SCID mouse xenografted with human HT-29 cells at 0.37 MBq/mouse, iv measured at 72 hrs using 177Lu labelled compound by gamma counter analysis; type: ADME, organism-based; conditions: in vivo
In short: (§3)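 Female SCID mice (5 weeks old) received s.c. flank HT-29 cells (5 × 10^6 in Matrigel). At ~80 mm3, two weeks later, mice were randomized and given 10 μCi (0.37 MBq) of purified 177Lu conjugate i.v. by tail vein. Mice were killed at 4, 24 or 72 h. Tissues were weighed and gamma counted as %ID/g, mean ± SD, n = 5. Tumor-to-tissue ratios were calculated.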

[9] = Drug uptake in small intestine of SCID mouse xenografted with human HT-29 cells at 0.37 MBq/mouse, iv measured at 24 hrs using 177Lu labelled compound by gamma counter analysis; type: ADME, organism-based; conditions: in vivo; in short: as §1
[10] = Drug uptake in bone of SCID mouse xenografted with human HT-29 cells at 0.37 MBq/mouse, iv measured at 24 hrs using 177Lu labelled compound by gamma counter analysis; type: ADME, organism-based, Bone element; conditions: in vivo; in short: as §2
[11] = Drug uptake in large intestine of SCID mouse xenografted with human HT-29 cells at 0.37 MBq/mouse, iv measured at 72 hrs using 177Lu labelled compound by gamma counter analysis; type: ADME, organism-based; conditions: in vivo; in short: as §1
[12] = Drug uptake in lung of SCID mouse xenografted with human HT-29 cells at 0.37 MBq/mouse, iv measured at 24 hrs using 177Lu labelled compound by gamma counter analysis; type: ADME, organism-based; conditions: in vivo; in short: as §1
[13] = Drug uptake in spleen of SCID mouse xenografted with human HT-29 cells at 0.37 MBq/mouse, iv measured at 24 hrs using 177Lu labelled compound by gamma counter analysis; type: ADME, organism-based; conditions: in vivo; in short: as §3
[14] = Drug uptake in kidney of SCID mouse xenografted with human HT-29 cells at 0.37 MBq/mouse, iv measured at 24 hrs using 177Lu labelled compound by gamma counter analysis; type: ADME, organism-based; conditions: in vivo; in short: as §1
[15] = Drug uptake in muscle of SCID mouse xenografted with human HT-29 cells at 0.37 MBq/mouse, iv measured at 24 hrs using 177Lu labelled compound by gamma counter analysis; type: ADME, organism-based, Muscle tissue; conditions: in vivo; in short: as §1
[16] = Drug uptake in small intestine of SCID mouse xenografted with human HT-29 cells at 0.37 MBq/mouse, iv measured at 72 hrs using 177Lu labelled compound by gamma counter analysis; type: ADME, organism-based; conditions: in vivo; in short: as §1
[17] = Drug uptake in brain of SCID mouse xenografted with human HT-29 cells at 0.37 MBq/mouse, iv measured at 72 hrs using 177Lu labelled compound by gamma counter analysis; type: ADME, organism-based; conditions: in vivo; in short: as §1
[18] = Drug uptake in heart of SCID mouse xenografted with human HT-29 cells at 0.37 MBq/mouse, iv measured at 4 hrs using 177Lu labelled compound by gamma counter analysis; type: ADME, organism-based; conditions: in vivo; in short: as §1
[19] = Drug uptake in brain of SCID mouse xenografted with human HT-29 cells at 0.37 MBq/mouse, iv measured at 4 hrs using 177Lu labelled compound by gamma counter analysis; type: ADME, organism-based; conditions: in vivo; in short: as §1
[20] = Drug excretion in SCID mouse xenografted with human HT-29 cells at 0.37 MBq/mouse, iv measured at 4 hrs using 177Lu labelled compound by gamma counter analysis; type: ADME, organism-based; conditions: in vivo; in short: as §2
[21] = Drug uptake in large intestine of SCID mouse xenografted with human HT-29 cells at 0.37 MBq/mouse, iv measured at 24 hrs using 177Lu labelled compound by gamma counter analysis; type: ADME, organism-based; conditions: in vivo; in short: as §1
[22] = Drug uptake in large intestine of SCID mouse xenografted with human HT-29 cells at 0.37 MBq/mouse, iv measured at 4 hrs using 177Lu labelled compound by gamma counter analysis; type: ADME, organism-based; conditions: in vivo; in short: as §1
[23] = Drug uptake in spleen of SCID mouse xenografted with human HT-29 cells at 0.37 MBq/mouse, iv measured at 4 hrs using 177Lu labelled compound by gamma counter analysis; type: ADME, organism-based; conditions: in vivo; in short: as §3
[24] = Drug uptake in blood of SCID mouse xenografted with human HT-29 cells at 0.37 MBq/mouse, iv measured at 4 hrs using 177Lu labelled compound by gamma counter analysis; type: ADME, organism-based; conditions: in vivo; in short: as §2
[25] = Drug uptake in liver of SCID mouse xenografted with human HT-29 cells at 0.37 MBq/mouse, iv measured at 4 hrs using 177Lu labelled compound by gamma counter analysis; type: ADME, organism-based; conditions: in vivo; in short: as §1
[26] = Drug uptake in SCID mouse xenografted with human HT-29 cells assessed as tumour retention level at 0.37 MBq/mouse, iv measured at 72 hrs using 177Lu labelled compound by gamma counter analysis; type: ADME, organism-based; conditions: in vivo; in short: as §2
[27] = Drug uptake in liver of SCID mouse xenografted with human HT-29 cells at 0.37 MBq/mouse, iv measured at 72 hrs using 177Lu labelled compound by gamma counter analysis; type: ADME, organism-based; conditions: in vivo; in short: as §1

Cc1cc(O)cc(C)c1C[C@H](NC(=O)[C@@H]1CCCN1C(=O)[C@H](CCCNC(=N)N)NC(=O)[C@H](CCCNC(=N)N)N(C)C(=O)[C@@H]1CCCN1C(=O)[C@H](CCCCN)NC(=O)[C@@H](CO)NC(=O)[C@@H](CO)NC(=O)[C@@H](CO)NC(=O)[C@H](Cc1cn(CCNC(=O)[C@H](CCCNC(=N)N)NC(=O)[C@H](CC(C)C)NC(=O)C2OC2C(=O)O)nn1)NC(=O)CN1CCN(CC(=O)O)CCN(CC(=O)O)CCN(CC(=O)O)CC1)C(=O)N[C@H](C(=O)N[C@@H](CC(C)C)C(=O)O)C(C)(C)C (some centres not stated)
Drug uptake [1]: 0.8 % ID/g
Drug uptake [2]: 0.15 % ID/g
Drug uptake [3]: Not Active
Drug uptake [4]: 0.01 % ID/g
Drug uptake [5]: 46 % ID/g
Drug uptake [6]: 6.4 % ID/g
Drug uptake [7]: 0.08 % ID/g
Drug uptake [8]: 0.21 % ID/g
Drug uptake [9]: 3.2 % ID/g
Drug uptake [10]: 1.1 % ID/g
Drug uptake [11]: 0.73 % ID/g
Drug uptake [12]: 0.45 % ID/g
Drug uptake [13]: 1.7 % ID/g
Drug uptake [14]: 80 % ID/g
Drug uptake [15]: 0.04 % ID/g
Drug uptake [16]: 2.3 % ID/g
Drug uptake [17]: 0.02 % ID/g
Drug uptake [18]: 0.14 % ID/g
Drug uptake [19]: 0.01 % ID/g
Drug excretion [20]: 70 %ID
Drug uptake [21]: 1.1 % ID/g
Drug uptake [22]: 1.2 % ID/g
Drug uptake [23]: 1.4 % ID/g
Drug uptake [24]: 0.02 % ID/g
Drug uptake [25]: 0.78 % ID/g
Drug uptake [26]: 3.9 % ID/g
Drug uptake [27]: 0.67 % ID/g
